Experiments:
Homo sapiens [1] = species: Homo sapiens; test: (§1) Ex vivo carbonic anhydrase activation after 60 min incubation of human erythrocytes with 5 uM activator Histamine; type: functional
Method in brief: (§2)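 Fresh human blood washed repeatedly with 5 mM Tris pH 7.40 and centrifuged; erythrocytes incubated with 5 µM activator at 37 °C with gentle stirring. Cells washed three times with buffer to remove unbound compound, lysed in distilled water and centrifuged. Lysate CA activity measured by 4-nitrophenyl acetate esterase assay at 400 nm. Buffer-only cells set as 100%.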

[2] = target: Carbonic anhydrase 1 (Homo sapiens) (UniProt P00915); test: In vitro carbonic anhydrase activation in human cloned Carbonic anhydrase I (hCA I)
[3] = target: T1, Carbonic anhydrase 4 (Bos taurus) (UniProt Q95323); test: In vitro carbonic anhydrase IV activation in bovine lung microsomes.; details: Microsome
T1 sequence (whole entry): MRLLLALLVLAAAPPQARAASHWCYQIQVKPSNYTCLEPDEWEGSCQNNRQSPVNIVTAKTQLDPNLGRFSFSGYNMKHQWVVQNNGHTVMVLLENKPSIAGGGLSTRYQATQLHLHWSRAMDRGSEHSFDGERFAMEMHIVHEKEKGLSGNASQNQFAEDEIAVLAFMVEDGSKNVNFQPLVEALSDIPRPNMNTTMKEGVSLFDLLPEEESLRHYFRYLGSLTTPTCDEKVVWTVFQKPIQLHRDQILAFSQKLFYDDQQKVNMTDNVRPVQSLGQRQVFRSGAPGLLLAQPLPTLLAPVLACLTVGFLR
Method in brief: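 CA IV isolated from bovine lung microsomes and quantified by ethoxzolamide titration; used at 39 nM. 4-Nitrophenyl acetate hydrolysis initial rates followed at 400 nm, 25 °C, pH 7.40, substrate 2×10-2 to 1×10^-6 M. Activator preincubated with enzyme 15 min at room temperature. Dilutions down to 0.1 nM. Non-enzymatic rate subtracted. KA given as mean of at least three determinations.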

[4] = target: Carbonic anhydrase 2 (Homo sapiens) (UniProt P00918); test: In vitro carbonic anhydrase activation in human cloned Carbonic anhydrase II (hCA II)
Homo sapiens [5] = species: Homo sapiens; test: (§3) Ex vivo carbonic anhydrase activation after 30 min incubation of human erythrocytes with 5 uM activator Histamine; type: functional; method in brief: as §2
Homo sapiens [6] = species: Homo sapiens; test: as §3; type: functional; remark: listed apart in the source
Method in brief: (§4)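 Freshly isolated human blood washed in Tris buffer (pH 7.40, 5 mM), erythrocytes incubated with 5 µM activator solution at 37 °C with gentle stirring; cells washed three times to remove unbound compound, lysed in distilled water, centrifuged; CA activity of lysate measured by 4-nitrophenyl acetate esterase assay (400 nm, pH 7.40, 25 °C). Untreated cells taken as 100%.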

Homo sapiens [7] = species: Homo sapiens; test: as §1; type: functional; method in brief: as §4; remark: listed apart in the source

Sequence of Carbonic anhydrase 1 (Homo sapiens) (P00915 2-261 limits assumed): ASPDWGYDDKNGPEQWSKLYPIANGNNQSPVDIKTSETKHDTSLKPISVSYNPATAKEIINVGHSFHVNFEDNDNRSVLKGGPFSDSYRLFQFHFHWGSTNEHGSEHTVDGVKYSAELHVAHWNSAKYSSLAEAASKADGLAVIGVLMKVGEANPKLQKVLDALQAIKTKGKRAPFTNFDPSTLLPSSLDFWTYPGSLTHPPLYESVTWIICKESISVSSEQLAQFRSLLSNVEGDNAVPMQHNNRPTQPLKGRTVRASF

Compound | CA (Homo sapiens [1]) | KA [2] | KA [3] | KA [4] | CA (Homo sapiens [5]) | CA (Homo sapiens [6]) | CA (Homo sapiens [7])
Cc1ccccc1S(=O)(=O)NC(=O)N[C@@H](Cc1c[nH]cn1)C(=O)NCCC(=O)N[C@@H](Cc1c[nH]cn1)C(=O)O | 211% | 0.03 µM | 0.5 µM | 0.7 µM | 180% | – | –
N=C(N)NCCC[C@H](NC(=O)NS(=O)(=O)c1ccc(F)cc1)C(=O)NCCC(=O)N[C@@H](Cc1c[nH]cn1)C(=O)O | 225% | 0.01 µM | 0.2 µM | 1.2 µM | 186% | – | –
Cc1ccccc1S(=O)(=O)NC(=O)NCCC(=O)N[C@@H](Cc1c[nH]cn1)C(=O)NCCC(=O)N[C@@H](Cc1c[nH]cn1)C(=O)O | – | 0.004 µM | 0.008 µM | 0.02 µM | – | 236% | 267%
NCCc1c[nH]cn1 [HISTAMINE] | – | 2 µM | – | – | – | 121% | 130%
O=C(CCNC(=O)[C@H](Cc1c[nH]cn1)NC(=O)CCNC(=O)NS(=O)(=O)c1ccc(F)cc1)N[C@@H](Cc1c[nH]cn1)C(=O)O | 283% | 0.002 µM | 0.005 µM | 0.01 µM | 254% | – | –
Cc1ccccc1S(=O)(=O)NC(=O)N[C@@H](Cc1ccccc1)C(=O)NCCC(=O)N[C@@H](Cc1c[nH]cn1)C(=O)O | – | 0.08 µM | 1.9 µM | 10 µM | – | – | –
Cc1ccccc1S(=O)(=O)NC(=O)N1CCCC(C(=O)NCCC(=O)NC(Cc2c[nH]cn2)C(=O)O)C1 (stereo unspecified) | – | 0.16 µM | 3 µM | 9 µM | – | – | –
C[C@H](NC(=O)NS(=O)(=O)c1ccc(F)cc1)C(=O)NCCC(=O)NC(Cc1c[nH]cn1)C(=O)O (stereo partly specified) | – | 0.21 µM | 2 µM | 13 µM | – | – | –
Cc1ccccc1S(=O)(=O)NC(=O)N[C@@H](Cc1ccccc1)C(=O)N1CCC[C@H]1C(=O)NCCC(=O)N[C@@H](Cc1c[nH]cn1)C(=O)O | – | 0.005 µM | 0.008 µM | 0.04 µM | – | – | –
Cc1ccccc1S(=O)(=O)NC(=O)N[C@@H](CCC(N)=O)C(=O)NCCC(=O)N[C@@H](Cc1c[nH]cn1)C(=O)O | – | 0.14 µM | 3.1 µM | 6 µM | – | – | –
CC(C)C[C@H](NC(=O)NS(=O)(=O)c1ccc(F)cc1)C(=O)NCCC(=O)N[C@@H](Cc1c[nH]cn1)C(=O)O | – | 0.12 µM | 1.2 µM | 9 µM | – | – | –

From ChEMBL document CHEMBL1135797, “Carbonic anhydrase activators: high affinity isozymes I, II, and IV activators, incorporating a beta-alanyl-histidine scaffold” (2002)
